According to the EternaBench riboswitch data:

How the values were obtained:
MS2 coat protein [1] = assay: apparent Kd, MS2 coat protein; higher = weaker binding; RNA-MaP array; theophylline 2 mM where present
Procedure, shortened: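 The apparent Kd is reported as the median of filtered per-cluster binding-curve fits. To get these curves, designs transcribed by stalled E. coli RNA polymerase on Illumina sequencing-chip clusters were titrated with SNAP-549-labelled MS2 coat protein from 0.7 or 1.5 nM, doubling to 3 µM. Titrations were run without and then with constant ligand in 100 mM Tris-HCl pH 7.5, 80 mM KCl, 4 mM MgCl2, BSA, DTT, yeast tRNA and Tween-20, and green signal was normalised to red-channel RNA signal and control-cluster median Fmax.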

MS2 coat protein [2] = assay: apparent Kd, MS2 coat protein; higher = weaker binding; RNA-MaP array
Procedure, shortened: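 Apparent Kd was taken as the median of binding curves fitted cluster by cluster. The designed RNAs were made by transcription of sequenced DNA templates on an Illumina sequencing chip and exposed to fluorescently labeled MS2 coat protein (1.5 nM to 3 μM) at room temperature, with or without input ligand, for 0.8–1.5 h at the lowest and 10–20 min at the highest concentrations. Any design measured on fewer than 10 clusters was left out.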

[3] = designed as: ON switch for theophylline, no ligand
[4] = ligand present: theophylline, designed as: ON switch for theophylline
[5] = designed as: OFF switch for theophylline, no ligand
[6] = ligand present: theophylline, designed as: OFF switch for theophylline
[7] = designed as: ON switch for flavin mononucleotide, no ligand
[8] = ligand present: flavin mononucleotide, designed as: ON switch for flavin mononucleotide

AGUGUUAUAACUGAUACCAGACUUGCGCUUAAACAUGAGGAUCACCCAUGUAAAAUGGUUGUCCCUUGGCAGCAGAAAAUACACA
apparent Kd (MS2 coat protein [1]; [3]): 74.1 nM
apparent Kd (MS2 coat protein [1]; [4]): 21.6 nM

AGAUCUUUCGAAAGAAGGAUAAUGGCUGAUACCAGAGACGAAAGUCUCCCUUGGCAGCAGUGCCAACAUGAGGAUCACCCAUGUA
apparent Kd (MS2 coat protein [1]; [3]): 170 nM
apparent Kd (MS2 coat protein [1]; [4]): 39.7 nM

UUAUCUAUAUUCGAUACCAGUACCCUGGCCGCAAAUCCUAACAUGAGGAUCACCCAUGUGUACCCUUGGCAGCGGGUAUGGGUUU
apparent Kd (MS2 coat protein [1]; [5]): 23.2 nM
apparent Kd (MS2 coat protein [1]; [6]): 88.8 nM

UCAUAUUAGUGAGAUGUAAGGUAUCAUGAUACCAGUAGAUAAUUAUACCCUUGGCAGCAUAACAUGAGGAUCACCCAUGUACAUG
apparent Kd (MS2 coat protein [1]; [5]): 25.6 nM
apparent Kd (MS2 coat protein [1]; [6]): 23.3 nM

UCGCAUUGCUCAGAUACCAGACAUGAGGAUCACCCAUGUACCAAGGUACCCGAAAGGAAUGUCCCUUGGCAGCUGAGCAAUGCGU
apparent Kd (MS2 coat protein [1]; [5]): 9.82 nM
apparent Kd (MS2 coat protein [1]; [6]): 23.6 nM

AAGCUGGGUGUAAAAUAAAUAAUCACUGAUACCAGACUAUGAGAUGUCCCUUGGCAGCAGAAACAUGAGGAUCACCCAUGUAAUA
apparent Kd (MS2 coat protein [1]; [5]): 20.7 nM
apparent Kd (MS2 coat protein [1]; [6]): 21.5 nM

UAAAACAUGAGGAUCACCCAUGUAAAAGAUACCAGAGUGAUGAUCCUCCCUUGGCAGCUUAACGCUGAUUGAUUACAAUCAGCGA
apparent Kd (MS2 coat protein [1]; [3]): 93.9 nM
apparent Kd (MS2 coat protein [1]; [4]): 180 nM

AUGUUUGUGUGAGAUACCAGUGAGGCCACAUGAGGAUCACCCAUGUCCCUCACUCCGGCCCACCCUUGGCAGCUCUUAUAGUAAA
apparent Kd (MS2 coat protein [1]; [5]): 9.5 nM
apparent Kd (MS2 coat protein [1]; [6]): 39.4 nM

ACAUGAGGAUCACCCAUGUGGCGUCUUGAUACCAGACGAGAAGUAGUCCCUUGGCAGCAAAUACAUGAGGAUCACCCAUGUAGGA
apparent Kd (MS2 coat protein [1]; [5]): 23.9 nM
apparent Kd (MS2 coat protein [1]; [6]): 37.1 nM

ACACCGAAAGGUGCAUUUUCCUUUUCAGAUACCAGACUUUACGUUGUCCCUUGGCAGCUGUAUCACAUGAGGAUCACCCAUGUUG
apparent Kd (MS2 coat protein [1]; [3]): 16.4 nM
apparent Kd (MS2 coat protein [1]; [4]): 17.6 nM

CGUAUCGUAACUGAUACCAGUGUACUGACAUGAGGAUCACCCAUGUUGGGUUUUGUUGUACACCCUUGGCAGCAGAAUCGAUACG
apparent Kd (MS2 coat protein [1]; [5]): 67 nM
apparent Kd (MS2 coat protein [1]; [6]): 103 nM

CACUUCAUGUGAGAUACCAGUGCCUUACAUGAGGAUCACCCAUGUCGUAAUGUGGAGAAGCACCCUUGGCAGCUCGCUUCGAGUG
apparent Kd (MS2 coat protein [1]; [3]): 83.9 nM
apparent Kd (MS2 coat protein [1]; [4]): 71.7 nM

CAUUAUGUAACUGAUACCAGUGUACUGACAUGAGGAUCACCCAUGUUGGGUUUUGUUGUACACCCUUGGCAGCAGAAUCAUAAUG
apparent Kd (MS2 coat protein [1]; [5]): 63.5 nM

GCACCAGGUACGGAUACCAGCUGCCACAGUUACAUGAGGAUCACCCAUGUGAUAAAGUGUAGCCCUUGGCAGCUGUACCUGGUGC
apparent Kd (MS2 coat protein [1]; [3]): 114 nM
apparent Kd (MS2 coat protein [1]; [4]): 14.3 nM

AUCCUCAAGAAUGAUACCAGACCAAACAUGAGGAUCACCCAUGUAUCAGGCAAUUGUUACGUCCCUUGGCAGCAUGUAAGCCGAC
apparent Kd (MS2 coat protein [1]; [3]): 54.9 nM
apparent Kd (MS2 coat protein [1]; [4]): 60.2 nM

GAAACGUAGGUGGAGCGGUGAAAUGGCGAUACCAGCGUGGAAACACGCCCUUGGCAGCGUUAGAACAUGAGGAUCACCCAUGUUU
apparent Kd (MS2 coat protein [1]; [5]): 25.2 nM
apparent Kd (MS2 coat protein [1]; [6]): 112 nM

UGACAUUGCUCAGAUACCAGACAUGAGGAUCACCCAUGUGCCAAAUACGUACAAAUAAAUGUCCCUUGGCAGCUGAGCAAUGUCU
apparent Kd (MS2 coat protein [1]; [5]): 14.2 nM
apparent Kd (MS2 coat protein [1]; [6]): 266 nM

UGGCAGCACCUCAUGUGCUGCCAAGGUGAUACCAGCAUCGAAAGAUGCCCUUGGCAGCACCAACAUGAGGAUCACCCAUGUAAUA
apparent Kd (MS2 coat protein [1]; [3]): 165 nM
apparent Kd (MS2 coat protein [1]; [4]): 152 nM

ACUAACUAUAGUGAUACCAGACGUACAUGAGGAUCACCCAUGUUACAUUCUUGGUUAAAAGUCCCUUGGCAGCACGAUAAGUUCG
apparent Kd (MS2 coat protein [1]; [5]): 9.74 nM
apparent Kd (MS2 coat protein [1]; [6]): 9.5 nM

ACAAAAUAGCUAGGAUAUCGUACGAAUUGACAUUUUUAGCAAACAUGAGGAUCACCCAUGUCCUACGAGAAGGAGCUUAUGAAG
apparent Kd (MS2 coat protein [2]; designed as: OFF switch for flavin mononucleotide, no ligand): 14.3 nM
apparent Kd (MS2 coat protein [2]; ligand present: flavin mononucleotide, designed as: OFF switch for flavin mononucleotide): 7.55 nM

AGACAUGAGGAUCACCCAUGUCUCGGGAUGCGUAGCUUGCACAGAAGGCAUGACCGCAACGGUGAUGAGGAUAUGUCGUACCAA
apparent Kd (MS2 coat protein [2]; [7]): 25.9 nM
apparent Kd (MS2 coat protein [2]; [8]): 8.87 nM

GGCGGGAAAUGAGGAUAUGGUAGUUGAGAAACGCCAGAAGGCAUUGGCAAGGCUAGAGACAUGAGGAUCACCCAUGUAAUCAUA
apparent Kd (MS2 coat protein [2]; [7]): 8.35 nM
apparent Kd (MS2 coat protein [2]; [8]): 7 nM

CAAAUAGACCACGAUACCAGAACACAAGGAGUAAUAUCAAACAUGAGGAUCACCCAUGUCUUCCCUUGGCAGCGUAGCACGGAGU
apparent Kd (MS2 coat protein [2]; [5]): 11.7 nM
apparent Kd (MS2 coat protein [2]; [6]): 13.3 nM
